Results: ChEMBL document CHEMBL4038334, “Coumarin versus Chromone Monoamine Oxidase B Inhibitors: Quo Vadis?” (J Med Chem, 2017)

Legend:
[1] = target: T1, Amine oxidase [flavin-containing] A (Homo sapiens, UniProt P21397); assay: Inhibition of human recombinant microsomal MAOA expressed in baculovirus infected BTI-TN-5B1- 4 cells using p-tyramine as substrate assessed as decrease in H2O2 production at 100 uM after 15 mins by amplex red-based fluorescence assay; settings: 0.25 h
T1 sequence (P21397 whole entry): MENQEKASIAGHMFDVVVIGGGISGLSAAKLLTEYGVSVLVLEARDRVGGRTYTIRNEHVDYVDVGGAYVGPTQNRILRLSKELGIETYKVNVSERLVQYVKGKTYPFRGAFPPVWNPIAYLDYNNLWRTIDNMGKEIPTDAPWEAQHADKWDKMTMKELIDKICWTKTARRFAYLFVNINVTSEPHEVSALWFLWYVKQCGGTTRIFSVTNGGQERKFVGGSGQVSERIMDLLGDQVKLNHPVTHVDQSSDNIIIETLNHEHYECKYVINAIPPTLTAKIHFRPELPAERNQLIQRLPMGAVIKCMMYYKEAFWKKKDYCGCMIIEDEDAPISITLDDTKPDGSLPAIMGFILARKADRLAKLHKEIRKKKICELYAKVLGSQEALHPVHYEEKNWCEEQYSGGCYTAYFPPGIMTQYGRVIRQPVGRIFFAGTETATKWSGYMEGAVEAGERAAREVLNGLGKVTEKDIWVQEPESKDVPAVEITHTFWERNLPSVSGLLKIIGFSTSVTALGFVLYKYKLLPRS

[2] = target: T2, Amine oxidase [flavin-containing] B (Homo sapiens, UniProt P27338); assay: Reversible inhibition of human recombinant microsomal MAOB expressed in baculovirus infected BTI-TN-5B1- 4 cells assessed as decrease in H2O2 production at 40 nM after 15 mins by amplex red-based fluorescence assay; settings: 0.25 h, 0.04 µM
T2 sequence (P27338 whole entry): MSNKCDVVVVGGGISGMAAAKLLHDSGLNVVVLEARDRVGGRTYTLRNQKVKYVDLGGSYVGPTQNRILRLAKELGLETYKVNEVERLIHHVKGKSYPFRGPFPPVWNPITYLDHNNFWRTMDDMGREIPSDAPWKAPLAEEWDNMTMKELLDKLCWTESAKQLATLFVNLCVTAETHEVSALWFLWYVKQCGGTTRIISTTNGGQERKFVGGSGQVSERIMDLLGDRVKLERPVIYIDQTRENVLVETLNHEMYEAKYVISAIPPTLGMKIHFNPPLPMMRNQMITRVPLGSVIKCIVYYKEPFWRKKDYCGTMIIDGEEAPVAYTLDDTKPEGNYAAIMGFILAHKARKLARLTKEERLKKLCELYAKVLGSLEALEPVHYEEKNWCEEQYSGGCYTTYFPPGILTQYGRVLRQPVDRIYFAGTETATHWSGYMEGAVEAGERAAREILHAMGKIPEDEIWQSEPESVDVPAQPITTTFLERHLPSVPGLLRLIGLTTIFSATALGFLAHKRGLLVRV

[3] = target: T2, Amine oxidase [flavin-containing] B; assay: biochemical; format: cell-based
Homo sapiens = species on record: Homo sapiens; assay: Selectivity index, ratio of IC50 for human recombinant microsomal MAOA to IC50 for human recombinant microsomal MAOB
[4] = target: T2, Amine oxidase [flavin-containing] B; assay: Noncompetitive inhibition of human recombinant microsomal MAOB expressed in baculovirus infected BTI-TN-5B1- 4 cells using p-tyramine as substrate assessed as decrease in H2O2 production by Lineweaver-Burk plot analysis
How it was run: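 Substrate-dependent kinetic experiments on hMAO-B. Inhibition mode was read from Lineweaver-Burk plots, and Ki was calculated from the corresponding Dixon plots.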

[5] = target: T2, Amine oxidase [flavin-containing] B; assay: Binding affinity to human recombinant microsomal MAOB expressed in baculovirus infected BTI-TN-5B1- 4 cells assessed as decrease in H2O2 production at 12.5 nM after 15 mins by amplex red-based fluorescence assay; settings: 0.25 h, 0.0125 µM
[6] = target: T2, Amine oxidase [flavin-containing] B; assay: Reversible inhibition of human recombinant microsomal MAOB expressed in baculovirus infected BTI-TN-5B1- 4 cells assessed as decrease in H2O2 production at 12.5 nM after 60 mins by amplex red-based fluorescence assay; settings: 1 h, 0.0125 µM

inhibition (INH) [1]	inhibition (INH) [2]	IC50 [3]	Ratio IC50 (Homo sapiens)	Ki [4]	Activity [5]	inhibition (INH) [6]	SMILES
Not Active		513 nM	> 195				Cc1ccc2occ(C(=O)Nc3ccc(O)cc3)c(=O)c2c1
Not Active		4.2 nM	> 23800	2.69 nM	Active	Active	Cc1ccc2occ(C(=O)Nc3cccc(Cl)c3)c(=O)c2c1
Not Active		152 nM	> 660				Cc1ccc(NC(=O)c2coc3ccc(C)cc3c2=O)cc1
Not Active		211 nM	> 474				COc1ccc2occ(C(=O)Nc3ccc(C)cc3)c(=O)c2c1
Not Active		45.4 nM	> 2200				Cc1ccc2occ(C(=O)Nc3ccc(Cl)cc3)c(=O)c2c1
Not Active		13.9 nM	> 7190				Cc1ccc(NC(=O)c2cc3cc(C)ccc3oc2=O)cc1
Not Active		78.2 nM	> 1280				Cc1ccc2occ(C(=O)Nc3cccc(O)c3)c(=O)c2c1
Not Active		17.1 nM	> 5850				Cc1cccc(NC(=O)c2coc3ccc(C)cc3c2=O)c1
Not Active		21.4 nM	> 4680				Cc1ccc2occ(C(=O)Nc3ccccc3)c(=O)c2c1

Continued, compound first:

SMILES	inhibition (INH) [1]	inhibition (INH) [2]	IC50 [3]	Ratio IC50 (Homo sapiens)	Ki [4]	Activity [5]	inhibition (INH) [6]
C[C@H](NCc1ccc(OCc2cccc(F)c2)cc1)C(N)=O [SAFINAMIDE]	Not Active	Active					
COc1ccc2occ(C(=O)Nc3ccc(O)cc3)c(=O)c2c1	Not Active		674 nM	> 148			
COc1ccc2oc(=O)c(C(=O)Nc3ccc(C)cc3)cc2c1	Not Active		19.4 nM	> 5150			
COc1ccc2occ(C(=O)Nc3ccc(Cl)cc3)c(=O)c2c1	Not Active		10.3 nM	> 9700			
Cc1ccc2oc(=O)c(C(=O)Nc3ccc(Cl)cc3)cc2c1	Not Active		11.1 nM	> 9030			
Cc1ccc2oc(=O)c(C(=O)Nc3cccc(O)c3)cc2c1	Not Active		45.4 nM	> 2200			
COc1ccc2oc(=O)c(C(=O)Nc3cccc(O)c3)cc2c1	Not Active		229 nM	> 447			
COc1ccc2occ(C(=O)Nc3cccc(O)c3)c(=O)c2c1	Not Active		113 nM	> 881			
COc1ccc2occ(C(=O)Nc3cccc(Cl)c3)c(=O)c2c1	Not Active		3.94 nM	> 25400			
COc1ccc2oc(=O)c(C(=O)Nc3ccc(O)cc3)cc2c1	Not Active						
Cc1ccc2oc(=O)c(C(=O)Nc3ccccc3)cc2c1	Not Active		15.3 nM	> 6530			
COc1ccc2oc(=O)c(C(=O)Nc3cccc(Cl)c3)cc2c1	Not Active		9.03 nM	> 11100			
Cc1cccc(NC(=O)c2cc3cc(C)ccc3oc2=O)c1	Not Active		7.52 nM	> 13300			
COc1ccc2occ(C(=O)Nc3cccc(C)c3)c(=O)c2c1	Not Active		21.8 nM	> 4590			
COc1ccc2oc(=O)c(C(=O)Nc3ccccc3)cc2c1	Not Active		5.95 nM	> 16800			
Cc1ccc2oc(=O)c(C(=O)Nc3ccc(O)cc3)cc2c1	Not Active		622 nM	> 161			
Cc1ccc2oc(=O)c(C(=O)Nc3cccc(Cl)c3)cc2c1	Not Active		5.07 nM	> 19700	1.17 nM	Active	Active
COc1ccc2oc(=O)c(C(=O)Nc3ccc(Cl)cc3)cc2c1	Not Active		18.9 nM	> 5290			
COc1ccc2occ(C(=O)Nc3ccccc3)c(=O)c2c1	Not Active		41.8 nM	> 2390			
COc1ccc2oc(=O)c(C(=O)Nc3cccc(C)c3)cc2c1	Not Active		47.2 nM	> 2120			
